Results as given in ChEMBL document CHEMBL1135421, “2-(Anilinomethyl)imidazolines as alpha1 adrenergic receptor agonists: the discovery of alpha1a subtype selective 2'-alkylsulfonyl-substituted analogues” (J Med Chem, 2002).
Where “and” joins values, the source holds several entries; their conditions need not be identical. Equal values may be shown once.

Assays:
[1] = biological target: T1, Alpha-2A adrenergic receptor (Homo sapiens, UniProt P08913); experiment: Affinity to human Alpha-2A adrenergic receptor determined by radioligand binding techniques from chinese hamster ovary (CHO) cells; type: cell-based
T1 sequence (P08913 whole entry): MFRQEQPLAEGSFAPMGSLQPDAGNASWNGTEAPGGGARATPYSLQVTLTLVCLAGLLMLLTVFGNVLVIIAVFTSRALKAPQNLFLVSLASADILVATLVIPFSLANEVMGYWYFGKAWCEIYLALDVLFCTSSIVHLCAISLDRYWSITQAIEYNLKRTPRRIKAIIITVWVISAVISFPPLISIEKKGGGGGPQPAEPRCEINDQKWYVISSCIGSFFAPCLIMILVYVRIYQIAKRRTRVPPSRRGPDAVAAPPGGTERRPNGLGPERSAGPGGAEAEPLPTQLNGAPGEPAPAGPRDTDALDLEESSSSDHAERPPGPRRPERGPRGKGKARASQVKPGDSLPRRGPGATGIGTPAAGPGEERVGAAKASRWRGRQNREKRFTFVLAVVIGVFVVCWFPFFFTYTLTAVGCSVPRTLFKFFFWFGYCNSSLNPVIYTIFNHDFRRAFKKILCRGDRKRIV

[2] = biological target: T2, Alpha-1D adrenergic receptor (Homo sapiens, UniProt P25100); experiment: Affinity to human Alpha-1D adrenergic receptor determined by radioligand binding techniques from rat-1 fibroblasts membranes
T2 sequence (P25100 whole entry): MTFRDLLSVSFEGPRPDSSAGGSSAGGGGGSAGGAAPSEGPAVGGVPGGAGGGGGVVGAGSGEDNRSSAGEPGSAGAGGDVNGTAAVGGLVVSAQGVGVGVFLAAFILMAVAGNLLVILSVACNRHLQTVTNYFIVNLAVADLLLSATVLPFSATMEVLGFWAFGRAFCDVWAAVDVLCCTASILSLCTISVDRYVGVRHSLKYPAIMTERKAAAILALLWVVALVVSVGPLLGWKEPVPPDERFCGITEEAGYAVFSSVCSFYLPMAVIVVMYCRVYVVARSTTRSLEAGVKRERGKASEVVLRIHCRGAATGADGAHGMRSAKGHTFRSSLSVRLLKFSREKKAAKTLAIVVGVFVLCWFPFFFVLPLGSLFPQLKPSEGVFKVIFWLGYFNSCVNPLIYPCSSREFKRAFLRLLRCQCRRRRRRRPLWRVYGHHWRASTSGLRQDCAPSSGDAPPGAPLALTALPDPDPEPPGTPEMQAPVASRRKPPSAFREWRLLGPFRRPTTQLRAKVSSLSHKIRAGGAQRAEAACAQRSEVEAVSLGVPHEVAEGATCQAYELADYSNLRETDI

[3] = biological target: T2, Alpha-1D adrenergic receptor; experiment: Agonist potency at Alpha-1D adrenergic receptor assayed in rat-1 fibroblasts expressing human Alpha-1D adrenergic receptor; type: functional
Summary of the method: (§1)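 Rat-1 fibroblasts expressing human α1a/α1b/α1d, grown in DMEM with 10% heat-inactivated FBS and 0.6 mg/mL G418, plated 6000 cells/well and cultured 48 h at 37 °C. Loaded 2 h at 37 °C with Calcium Green (4 μM), 0.2% pluronic acid and 2.5 mM probenecid in HEPES buffer pH 7.4. FLIPR read at room temperature: 10 s baseline, then 50 s after compound. 11-point curves as % of 40 μM phenylephrine response, top concentration typically 5 μM.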

[4] = biological target: T3, Alpha-1A adrenergic receptor (Homo sapiens, UniProt P35348); experiment: Agonist potency at Alpha-1 adrenergic receptor assayed in rat-1 fibroblasts expressing human Alpha-1 adrenergic receptor; type: functional; summary of the method: as §1
T3 sequence (P35348 whole entry): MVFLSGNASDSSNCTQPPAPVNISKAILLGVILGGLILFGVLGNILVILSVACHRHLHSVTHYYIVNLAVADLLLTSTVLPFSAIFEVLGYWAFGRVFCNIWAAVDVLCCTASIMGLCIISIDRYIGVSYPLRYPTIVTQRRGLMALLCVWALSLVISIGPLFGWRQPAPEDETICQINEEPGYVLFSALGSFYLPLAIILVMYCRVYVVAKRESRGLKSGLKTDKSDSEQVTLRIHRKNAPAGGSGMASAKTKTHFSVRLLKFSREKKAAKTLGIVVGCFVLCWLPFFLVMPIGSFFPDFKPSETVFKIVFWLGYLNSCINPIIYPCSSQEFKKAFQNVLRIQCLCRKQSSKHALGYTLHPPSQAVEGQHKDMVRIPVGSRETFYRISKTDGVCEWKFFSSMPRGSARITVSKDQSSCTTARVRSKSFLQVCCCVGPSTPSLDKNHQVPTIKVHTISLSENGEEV

[5] = biological target: T4, Alpha-2A adrenergic receptor (Homo sapiens) (UniProt P08913); experiment: Efficacy as percentage of the maximal effect observed for nonselective agonist UK-14304 in CHO cells expressing human Alpha-2A adrenergic receptor; type: functional, cell-based
T4 sequence (whole entry): T1 sequence (P08913 whole entry)

[6] = biological target: T3, Alpha-1A adrenergic receptor; experiment: Affinity to Alpha-1 adrenergic receptor determined by radioligand binding techniques from rat-1 fibroblasts membranes
[7] = biological target: T5, Alpha-1B adrenergic receptor (Homo sapiens, UniProt P35368); experiment: Affinity to human Alpha-1B adrenergic receptor determined by radioligand binding techniques from rat-1 fibroblasts membranes
T5 sequence (P35368 whole entry): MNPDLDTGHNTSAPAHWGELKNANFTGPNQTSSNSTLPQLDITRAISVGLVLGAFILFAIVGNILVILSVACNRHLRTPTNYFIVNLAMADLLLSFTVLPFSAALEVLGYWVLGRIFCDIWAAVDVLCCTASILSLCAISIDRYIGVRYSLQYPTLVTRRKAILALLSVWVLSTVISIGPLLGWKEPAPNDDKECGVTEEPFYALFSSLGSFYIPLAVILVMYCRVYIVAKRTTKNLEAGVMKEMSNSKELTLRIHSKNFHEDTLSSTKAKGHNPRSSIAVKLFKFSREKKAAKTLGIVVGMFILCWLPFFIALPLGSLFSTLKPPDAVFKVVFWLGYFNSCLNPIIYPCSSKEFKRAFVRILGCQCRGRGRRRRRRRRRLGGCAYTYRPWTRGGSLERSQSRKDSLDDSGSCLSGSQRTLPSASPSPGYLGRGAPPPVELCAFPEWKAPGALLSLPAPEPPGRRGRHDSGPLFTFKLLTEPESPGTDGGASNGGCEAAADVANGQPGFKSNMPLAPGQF

[8] = biological target: T6, Alpha-2C adrenergic receptor (Homo sapiens) (UniProt P18825); experiment: Efficacy as percentage of the maximal effect observed for nonselective agonist UK-14304 in CHO cells expressing human Alpha-2C adrenergic receptor; type: functional, cell-based
T6 sequence (whole entry): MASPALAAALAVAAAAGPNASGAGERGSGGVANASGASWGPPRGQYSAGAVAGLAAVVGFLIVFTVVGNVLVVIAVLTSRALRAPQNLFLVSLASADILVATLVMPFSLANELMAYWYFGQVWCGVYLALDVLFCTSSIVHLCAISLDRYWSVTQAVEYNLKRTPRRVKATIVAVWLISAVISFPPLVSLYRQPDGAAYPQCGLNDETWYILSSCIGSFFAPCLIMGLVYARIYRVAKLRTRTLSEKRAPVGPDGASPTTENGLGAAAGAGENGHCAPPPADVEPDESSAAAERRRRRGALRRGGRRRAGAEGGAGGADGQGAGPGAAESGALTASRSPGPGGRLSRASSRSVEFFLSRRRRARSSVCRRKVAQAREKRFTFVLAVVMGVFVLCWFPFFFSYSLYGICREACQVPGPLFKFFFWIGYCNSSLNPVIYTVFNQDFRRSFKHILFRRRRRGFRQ

[9] = biological target: T7, Alpha-2C adrenergic receptor (Homo sapiens, UniProt P18825); experiment: Affinity to human Alpha-2C adrenergic receptor determined by radioligand binding techniques from chinese hamster ovary (CHO) cells; type: cell-based
T7 sequence (P18825 whole entry): T6 sequence (whole entry)

[10] = biological target: T5, Alpha-1B adrenergic receptor; experiment: Agonist potency at Alpha-1B adrenergic receptor expressed in rat-1 fibroblasts; type: functional
[11] = biological target: T1, Alpha-2A adrenergic receptor; experiment: Agonist potency at Alpha-2A stably expressed in CHO cells.; type: functional, cell-based
[12] = biological target: T7, Alpha-2C adrenergic receptor; experiment: Agonist potency at Alpha-2C adrenergic receptor assayed in CHO cells expressing human Alpha-2C adrenergic receptor; type: functional, cell-based
[13] = biological target: T8, Alpha-1A adrenergic receptor (Homo sapiens) (UniProt P35348); experiment: Efficacy as % of the maximal effect observed for nonselective agonist phenylephrine in rat-1 fibroblasts expressing human Alpha-1 adrenergic receptor; type: functional; summary of the method: as §1
T8 sequence (whole entry): T3 sequence (P35348 whole entry)

[14] = biological target: T9, Alpha-2B adrenergic receptor (Homo sapiens, UniProt P18089); experiment: Affinity to human Alpha-2B adrenergic receptor determined by radioligand binding techniques from chinese hamster ovary (CHO) cells; type: cell-based
T9 sequence (P18089 whole entry): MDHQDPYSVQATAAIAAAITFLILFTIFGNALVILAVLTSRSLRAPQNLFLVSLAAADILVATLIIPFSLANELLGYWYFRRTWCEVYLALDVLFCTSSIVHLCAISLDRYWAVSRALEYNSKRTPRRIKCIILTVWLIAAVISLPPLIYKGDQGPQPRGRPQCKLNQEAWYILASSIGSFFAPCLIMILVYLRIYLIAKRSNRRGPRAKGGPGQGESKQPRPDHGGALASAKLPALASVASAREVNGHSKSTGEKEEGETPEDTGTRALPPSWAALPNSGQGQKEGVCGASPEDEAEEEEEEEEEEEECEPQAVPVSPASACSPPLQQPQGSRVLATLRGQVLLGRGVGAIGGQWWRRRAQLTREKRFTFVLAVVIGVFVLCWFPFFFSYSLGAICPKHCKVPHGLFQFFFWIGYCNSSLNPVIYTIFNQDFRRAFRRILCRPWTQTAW

Structure (SMILES) | Ki [1] [µM] | Ki [2] [µM] | EC50 [3] [µM] | EC50 [4] [µM] | Max [5] [%] | Ki [6] [µM] | Ki [7] [µM] | Max [8] [%] | Ki [9] [µM] | EC50 [10] [µM] | EC50 [11] | EC50 [12] [µM] | Max [13] [%] | Ki [14] [µM]
O=S1(=O)CCCc2cccc(NCC3=NCCN3)c21 | 0.794 | > 15.8 | > 100 | > 100 | 29 | 0.617 | 2.14 | 69 | 2.69 | > 100 | > 10 µM | 6.31 |  | 
Cc1cc(C(C)(C)C)c(O)c(C)c1CC1=NCCN1 |  |  |  |  | 88 |  |  |  |  |  |  |  |  | 
CS(=O)(=O)Nc1ccc(F)c([C@@H](O)CN)c1 [NS-49] |  |  | > 100 | 0.158 | 34 | 1.12 | 11.2 | 87 |  | > 100 | > 10 µM | 2 | 109 | 
COc1ccc(S(C)(=O)=O)c(NCC2=NCCN2)c1 | 3.63 | 7.59 | > 100 | 0.0141 | 16 | 1.62 | 4.57 | 49 | > 5.01 | > 100 | > 10 µM and 3.31 µM |  | 102 | > 6.31
